# Paper PMC12676294 (ACS Omega, 2025)
# Assay: Potentiometric titration: protonation constants of the ligands
# Format: physicochemical
# Settings: T = 25.0 °C; I = 0.1 M KNO3
# Procedure, shortened: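 Ligand (about 1 mM, 16 mL) with 5–9 mM HClO4 titrated with carbonate-free NaOH (about 0.1 M) under argon with stirring, at 25.0 ± 0.1 °C in 0.1 M KNO3. Glass electrode calibrated as an H+ concentration probe by Gran's method; pKw fixed at 13.78. Points accepted at drift <0.5 mV/min, pH 2–12, 55–130 points per dataset. Stepwise constants were refined from the titration curves.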
compound,measurement,value
"NC(=O)CN1CCNC(=O)c2cccc(n2)C(=O)NCCN(CC(N)=O)CC1 [Py2am, 2-[9-(Carbamoylmethyl)-2,13-dioxo-3,6,9,12,18-pentaazabicyclo[12.3.1]octadeca-1(17),14(18),15-trien-6-yl]acetamide]","Stepwise protonation constant Log K, HL",5.1 (1)
